Measured values: ChEMBL document CHEMBL5331128, “Alicyclic Ring Size Variation of 4-Phenyl-2-naphthoic Acid Derivatives as P2Y14 Receptor Antagonists” (J Med Chem, 2023)
Active and inactive are the calls of the source.

How the values were obtained:
[1] = target: 5-hydroxytryptamine receptor 1B (Homo sapiens, UniProt P28222); experiment: Displacement of [3H]-5-CT from human 5-HT1B receptor assessed as inhibition constant by radioligand displacement assay
Mus musculus [2] = experiment: Antiallodynic activity in CCI surgery neuropathic pain Hsd:ICR mouse model assessed as reversal of mechano-allodynia by measuring paw withdrawal threshold at 10 micromol/kg,ip and measured at 3 hrs by von frey test; type: functional, organism-based; details: dose 10.0 µmol/kg
In short: (§1)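 CCI neuropathic pain in adult male Hsd:ICR (CD-1) mice (20–30 g). Single i.p. injection on day 7 after sciatic nerve constriction, at peak pain. Vehicle 10% (Kolliphor HS 15:DMSO 5:95) in saline, 0.2 mL. Paw withdrawal threshold by von Frey filaments on ipsilateral and contralateral hindpaws. Mean ± SD; two-way ANOVA with Dunnett's test versus day 0 and day 7.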

P2Y purinoceptor 14 [3] = target: T1, P2Y purinoceptor 14 (Mus musculus, UniProt Q9ESG6); experiment: Displacement of fluorescent tracer 4-(4-(1-(4-(1-(6-(3-carboxylato-4-(3-iminio-3H-xanthen-9-yl)benzamido)hexyl)-4,5-dihydro-1H-pyrrol-3-yl)butyl)piperidin-1-ium-4-yl)phenyl)-7-(4-(trifluoromethyl)phenyl)-2-naphthoate from mouse P2Y14R stably expressed in human HEK293 cells by flow cytometry; type: cell-based
T1 sequence (Q9ESG6 whole entry): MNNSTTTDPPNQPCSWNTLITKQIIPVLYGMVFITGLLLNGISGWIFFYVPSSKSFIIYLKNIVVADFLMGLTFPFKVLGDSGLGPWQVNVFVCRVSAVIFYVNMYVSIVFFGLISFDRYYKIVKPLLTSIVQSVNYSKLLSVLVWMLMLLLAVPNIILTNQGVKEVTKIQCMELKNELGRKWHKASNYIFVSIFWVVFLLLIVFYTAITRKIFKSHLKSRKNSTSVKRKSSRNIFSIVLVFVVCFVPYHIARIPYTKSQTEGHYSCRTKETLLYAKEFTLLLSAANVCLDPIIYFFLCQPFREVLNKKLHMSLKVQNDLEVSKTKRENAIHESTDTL
In short: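 Whole-cell competitive binding: CHO cells expressing hP2Y14R (or HEK-293 cells expressing mP2Y14R) incubated with AlexaFluor488-labelled antagonist tracer at 20 nM. […] Ki derived by dividing IC50 by 1.72.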

Mus musculus [4] = experiment: Antiallodynic activity in CCI surgery neuropathic pain Hsd:ICR mouse model assessed as reversal of mechano-allodynia by measuring paw withdrawal threshold at 10 micromol/kg,po and measured upto 6 hrs by von frey test; type: functional, organism-based; details: dose 10.0 µmol/kg
In short: (§2)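 CCI neuropathic pain in adult male CD-1 mice. Single oral gavage dose of 10 μmol/kg on day 7 post-surgery. Vehicle 5% DMSO + 10% (Kolliphor HS 15:DMSO 5:95) in 0.5% methylcellulose, 0.2 mL. Von Frey paw withdrawal threshold on both hindpaws. Mean ± SD; two-way ANOVA with Dunnett's test.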

P2Y purinoceptor 14 [5] = target: T2, P2Y purinoceptor 14 (Homo sapiens, UniProt Q15391); experiment: Displacement of fluorescent tracer 4-(4-(1-(4-(1-(6-(3-carboxylato-4-(3-iminio-3H-xanthen-9-yl)benzamido)hexyl)-4,5-dihydro-1H-pyrrol-3-yl)butyl)piperidin-1-ium-4-yl)phenyl)-7-(4-(trifluoromethyl)phenyl)-2-naphthoate from human P2Y14R stably expressed in CHO cells assessed as inhibition constant by flow cytometry; type: cell-based
T2 sequence (Q15391 whole entry): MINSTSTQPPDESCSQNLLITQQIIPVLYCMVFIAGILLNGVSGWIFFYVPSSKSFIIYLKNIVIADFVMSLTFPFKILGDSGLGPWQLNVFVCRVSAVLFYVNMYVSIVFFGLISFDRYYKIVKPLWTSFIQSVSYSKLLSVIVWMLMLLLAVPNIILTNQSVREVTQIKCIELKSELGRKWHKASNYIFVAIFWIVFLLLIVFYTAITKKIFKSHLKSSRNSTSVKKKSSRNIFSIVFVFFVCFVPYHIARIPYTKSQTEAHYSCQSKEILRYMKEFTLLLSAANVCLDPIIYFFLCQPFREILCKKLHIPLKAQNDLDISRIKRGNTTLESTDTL
In short: (§3)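 Whole-cell competitive binding: CHO cells expressing hP2Y14R (or HEK-293 cells expressing mP2Y14R) incubated with AlexaFluor488-labelled antagonist tracer at 20 nM.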

[6] = Lipophilicity, log D of compound at pH 7.4 incubated for 20 hrs by HPLC analysis; type: physicochemical; details: buffer
[7] = Selectivity ratio, ratio of IC50 for displacement of fluorescent tracer 4-(4-(1-(4-(1-(6-(3-carboxylato-4-(3-iminio-3H-xanthen-9-yl)benzamido)hexyl)-4,5-dihydro-1H-pyrrol-3-yl)butyl)piperidin-1-ium-4-yl)phenyl)-7-(4-(trifluoromethyl)phenyl)-2-naphthoate from mouse P2Y14R stably expressed in human HEK293 cells to IC50 for displacement of fluorescent tracer 4-(4-(1-(4-(1-(6-(3-carboxylato-4-(3-iminio-3H-xanthen-9-yl)benzamido)hexyl)-4,5-dihydro-1H-pyrrol-3-yl)butyl)piperidin-1-ium-4-yl)phenyl)-7-(4-(trifluoromethyl)phenyl)-2-naphthoate from human P2Y14R stably expressed in CHO cells; type: cell-based
[8] = target: T3, Alpha-1B adrenergic receptor (Homo sapiens, UniProt P35368); experiment: Displacement of [3H]-Prazosin from human adrenergic alpha1B receptor assessed as inhibition constant by radioligand displacement assay
T3 sequence (P35368 whole entry): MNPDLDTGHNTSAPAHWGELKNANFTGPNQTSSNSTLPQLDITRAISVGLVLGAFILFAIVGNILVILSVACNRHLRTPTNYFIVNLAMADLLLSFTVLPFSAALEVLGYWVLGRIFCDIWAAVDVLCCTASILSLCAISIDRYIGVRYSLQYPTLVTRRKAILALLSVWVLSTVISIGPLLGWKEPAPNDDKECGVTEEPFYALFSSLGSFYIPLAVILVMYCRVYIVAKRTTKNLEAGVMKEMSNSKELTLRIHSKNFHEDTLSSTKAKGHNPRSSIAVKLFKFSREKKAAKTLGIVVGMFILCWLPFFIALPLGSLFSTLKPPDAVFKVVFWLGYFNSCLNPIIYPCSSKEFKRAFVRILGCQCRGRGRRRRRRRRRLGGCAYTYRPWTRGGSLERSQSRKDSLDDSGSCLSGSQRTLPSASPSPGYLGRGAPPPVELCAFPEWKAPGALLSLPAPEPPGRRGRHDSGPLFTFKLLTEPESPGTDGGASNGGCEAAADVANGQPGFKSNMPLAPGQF

Mus musculus [9] = experiment: Antiallodynic activity in CCI surgery neuropathic pain Hsd:ICR mouse model assessed as reversal of mechano-allodynia by measuring paw withdrawal threshold at 10 micromol/kg,ip and measured upto 5 days by von frey test; type: functional, organism-based; details: dose 10.0 µmol/kg, time <= 5.0 day; in short: as §1
[10] = target: T4, Alpha-2A adrenergic receptor (Homo sapiens, UniProt P08913); experiment: Displacement of [3H]-Rauwolscine from human adrenergic alpha2A receptor assessed as inhibition constant by radioligand displacement assay
T4 sequence (P08913 whole entry): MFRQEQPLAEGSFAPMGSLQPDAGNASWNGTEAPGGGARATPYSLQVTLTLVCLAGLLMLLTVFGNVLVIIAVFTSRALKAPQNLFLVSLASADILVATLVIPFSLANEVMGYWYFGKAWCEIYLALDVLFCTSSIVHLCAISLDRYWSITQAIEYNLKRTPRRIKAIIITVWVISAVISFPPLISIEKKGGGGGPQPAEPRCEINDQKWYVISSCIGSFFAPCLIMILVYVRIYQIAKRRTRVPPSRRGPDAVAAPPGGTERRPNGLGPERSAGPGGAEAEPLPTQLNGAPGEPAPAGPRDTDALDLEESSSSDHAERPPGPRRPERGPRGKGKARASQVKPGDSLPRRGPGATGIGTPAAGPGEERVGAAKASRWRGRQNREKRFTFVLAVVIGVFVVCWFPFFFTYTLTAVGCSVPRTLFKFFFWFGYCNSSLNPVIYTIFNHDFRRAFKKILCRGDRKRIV

[11] = target: T5, P2Y purinoceptor 14 (Homo sapiens) (UniProt Q15391); experiment: Binding affinity to human P2Y14R stably expressed in CHO cells at 2 to 20000 nM by flow cytometry; type: cell-based; details: dose 2-20000 nM
T5 sequence (whole entry): T2 sequence (Q15391 whole entry)
In short: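 Whole CHO cells expressing hP2Y14R. Binding of an AlexaFluor-free JaneliaFluor 646 tracer conjugate was tested at final concentrations of 2, 100, 500 and 20,000 nM, under conditions similar to the AlexaFluor488 tracer assay (20 nM). Specific binding was read by flow cytometry.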

P2Y purinoceptor 14 [12] = target: T2, P2Y purinoceptor 14; experiment: Displacement of fluorescent tracer 4-(4-(1-(4-(1-(6-(3-carboxylato-4-(3-iminio-3H-xanthen-9-yl)benzamido)hexyl)-4,5-dihydro-1H-pyrrol-3-yl)butyl)piperidin-1-ium-4-yl)phenyl)-7-(4-(trifluoromethyl)phenyl)-2-naphthoate from human P2Y14R stably expressed in CHO cells by flow cytometry; type: cell-based; in short: as §3
[13] = Antagonist activity at chimpanzee P2Y14R stably expressed in human HEK cells assessed as inhibition of UDP-glucose induced Ca2+ signaling incubated for 20 mins by FLIPR analysis; type: cell-based; details: Pan troglodytes, HEK293, 20 min
[14] = Stability in mouse plasma assessed as half life at 1 uM and measured at 120 mins by LC-MS/MS analysis; type: ADME, cell-free
[15] = Stability in human plasma assessed as half life at 1 uM and measured at 120 mins by LC-MS/MS analysis; type: ADME, cell-free
Mus musculus [16] = experiment: Antiallodynic activity in CCI surgery neuropathic pain Hsd:ICR mouse model assessed as reversal of mechano-allodynia by measuring paw withdrawal threshold at 10 micromol/kg,po and measured at 1 hrs by von frey test; type: functional, organism-based; details: dose 10.0 µmol/kg; in short: as §2
Histamine H1 receptor = Histamine H1 receptor (Homo sapiens, UniProt P35367); experiment: Displacement of [3H]-Pyrilamine from human histamine H1 receptor assessed as inhibition constant by radioligand displacement assay
Sequence of Histamine H1 receptor (P35367 whole entry): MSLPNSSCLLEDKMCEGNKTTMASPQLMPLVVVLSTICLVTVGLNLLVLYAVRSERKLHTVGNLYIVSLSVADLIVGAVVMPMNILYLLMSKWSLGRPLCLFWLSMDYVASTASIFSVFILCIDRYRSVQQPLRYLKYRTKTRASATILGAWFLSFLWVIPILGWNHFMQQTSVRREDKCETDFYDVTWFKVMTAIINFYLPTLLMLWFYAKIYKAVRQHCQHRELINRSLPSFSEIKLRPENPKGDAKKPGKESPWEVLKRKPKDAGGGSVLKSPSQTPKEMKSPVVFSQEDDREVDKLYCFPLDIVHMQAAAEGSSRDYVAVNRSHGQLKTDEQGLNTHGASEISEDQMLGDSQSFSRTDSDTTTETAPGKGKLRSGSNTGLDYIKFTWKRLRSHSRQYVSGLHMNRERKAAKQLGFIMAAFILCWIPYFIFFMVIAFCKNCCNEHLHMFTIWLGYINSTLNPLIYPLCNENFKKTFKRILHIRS

[17] = target: Beta-3 adrenergic receptor (Homo sapiens, UniProt P13945); experiment: Displacement of [125I]-Pindolol from human adrenergic beta3 receptor assessed as inhibition constant by radioligand displacement assay
Sequence of Beta-3 adrenergic receptor (P13945 whole entry): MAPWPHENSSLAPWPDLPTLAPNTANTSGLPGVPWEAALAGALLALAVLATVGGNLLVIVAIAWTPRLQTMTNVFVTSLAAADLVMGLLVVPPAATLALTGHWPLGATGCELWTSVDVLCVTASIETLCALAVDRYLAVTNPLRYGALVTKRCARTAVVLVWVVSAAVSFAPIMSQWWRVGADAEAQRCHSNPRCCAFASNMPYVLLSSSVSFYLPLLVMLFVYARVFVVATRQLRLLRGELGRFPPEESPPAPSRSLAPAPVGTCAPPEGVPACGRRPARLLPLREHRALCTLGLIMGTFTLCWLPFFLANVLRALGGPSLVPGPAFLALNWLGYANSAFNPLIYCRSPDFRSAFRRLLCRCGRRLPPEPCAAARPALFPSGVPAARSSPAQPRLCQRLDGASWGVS

[18] = target: Sigma intracellular receptor 2 (Homo sapiens, UniProt Q5BJF2); experiment: Displacement of [3H]-DTG from human sigma 2 receptor assessed as inhibition constant by radioligand displacement assay
Sequence of Sigma intracellular receptor 2 (Q5BJF2 whole entry): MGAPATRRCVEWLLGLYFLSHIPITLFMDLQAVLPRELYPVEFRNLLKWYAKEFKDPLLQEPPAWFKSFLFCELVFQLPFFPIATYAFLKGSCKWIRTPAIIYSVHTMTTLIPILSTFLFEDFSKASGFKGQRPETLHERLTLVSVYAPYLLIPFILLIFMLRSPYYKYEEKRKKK

[19] = target: Sigma non-opioid intracellular receptor 1 (Homo sapiens, UniProt Q99720); experiment: Displacement of [3H]-Pentazocine from human sigma 1 receptor assessed as inhibition constant by radioligand displacement assay
Sequence of Sigma non-opioid intracellular receptor 1 (Q99720 whole entry): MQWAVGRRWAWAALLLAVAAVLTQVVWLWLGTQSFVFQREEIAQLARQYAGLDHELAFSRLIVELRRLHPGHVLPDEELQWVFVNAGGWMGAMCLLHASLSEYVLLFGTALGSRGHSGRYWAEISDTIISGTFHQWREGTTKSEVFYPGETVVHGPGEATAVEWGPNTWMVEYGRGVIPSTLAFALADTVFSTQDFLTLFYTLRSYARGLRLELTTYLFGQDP

[20] = target: T5, P2Y purinoceptor 14 (Homo sapiens); experiment: Displacement of fluorescent tracer 4-(4-(1-(4-(1-(6-(3-carboxylato-4-(3-iminio-3H-xanthen-9-yl)benzamido)hexyl)-4,5-dihydro-1H-pyrrol-3-yl)butyl)piperidin-1-ium-4-yl)phenyl)-7-(4-(trifluoromethyl)phenyl)-2-naphthoate from human P2Y14R stably expressed in CHO cells upto 100 uM by flow cytometry; type: cell-based
[21] = target: T6, Muscarinic acetylcholine receptor M5 (Homo sapiens, UniProt P08912); experiment: Displacement of […] from human muscarinic M5 receptor assessed as inhibition constant by radioligand displacement assay
T6 sequence (P08912 whole entry): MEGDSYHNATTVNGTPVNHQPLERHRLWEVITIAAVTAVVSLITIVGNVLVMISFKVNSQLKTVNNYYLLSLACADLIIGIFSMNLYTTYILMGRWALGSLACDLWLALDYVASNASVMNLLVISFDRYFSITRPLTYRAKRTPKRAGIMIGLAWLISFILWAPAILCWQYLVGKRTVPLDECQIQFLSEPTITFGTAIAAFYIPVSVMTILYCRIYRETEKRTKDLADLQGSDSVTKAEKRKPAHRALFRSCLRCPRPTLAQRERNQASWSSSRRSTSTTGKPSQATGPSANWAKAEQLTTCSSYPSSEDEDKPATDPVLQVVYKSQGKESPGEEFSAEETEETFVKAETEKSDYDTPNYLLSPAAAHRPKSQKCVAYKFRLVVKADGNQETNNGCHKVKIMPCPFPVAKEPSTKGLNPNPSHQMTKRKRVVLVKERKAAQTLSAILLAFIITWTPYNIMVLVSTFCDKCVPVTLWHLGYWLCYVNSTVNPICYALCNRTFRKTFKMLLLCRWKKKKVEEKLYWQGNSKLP

Sequence of 5-hydroxytryptamine receptor 1B (P28222 whole entry): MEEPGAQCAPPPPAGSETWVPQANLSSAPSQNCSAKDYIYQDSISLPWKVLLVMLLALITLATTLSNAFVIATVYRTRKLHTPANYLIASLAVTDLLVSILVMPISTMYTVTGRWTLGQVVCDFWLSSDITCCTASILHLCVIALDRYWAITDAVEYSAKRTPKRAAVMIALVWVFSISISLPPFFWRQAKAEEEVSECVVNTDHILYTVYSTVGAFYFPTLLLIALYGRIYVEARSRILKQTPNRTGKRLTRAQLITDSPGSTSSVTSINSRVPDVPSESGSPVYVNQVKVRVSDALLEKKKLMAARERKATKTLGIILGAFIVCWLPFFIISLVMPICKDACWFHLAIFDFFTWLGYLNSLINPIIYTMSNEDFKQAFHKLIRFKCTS

Compound: O=C(O)c1cc(-c2ccc(C3(O)C[C@H]4CNC[C@@H]4C3)cc2)c2ccc(-c3ccc(C(F)(F)F)cc3)cc2c1 (racemic)
- Ki [1]: 5.4 µM
- Activity (Mus musculus [2]): Active
- IC50 (P2Y purinoceptor 14 [3]): 6.78 nM
- Activity (Mus musculus [4]): Active
- Ki (P2Y purinoceptor 14 [5]): 5.51 nM
- logD at 20 h [6]: 1.1
- Ratio IC50 [7]: 0.715
- Ki [8]: 6.4 µM
- Activity (Mus musculus [9]): Active
- Ki [10]: 5.7 µM

Compound: C[Si]1(C)C2=CC(=[N+]3CCC3)C=CC2=C(c2cc(C(=O)NCCCCCCn3cc(CCCCN4CCC(c5ccc(-c6cc(C(=O)O)cc7cc(-c8ccc(C(F)(F)F)cc8)ccc67)cc5)CC4)nn3)ccc2C(=O)[O-])c2ccc(N3CCC3)cc21
- Activity [11]: inactive
- Ki (P2Y purinoceptor 14 [5]): 9240 nM
- IC50 (P2Y purinoceptor 14 [12]): 25.9 µM

Compound: O=C(O)c1cc(-c2ccc(C3(O)CCNCC3)cc2)c2ccc(-c3ccc(C(F)(F)F)cc3)cc2c1
- IC50 [13]: 6.3 nM

Compound: O=C(O)c1cc(-c2ccc(C3CCNCC3)cc2)c2ccc(-c3ccc(C(F)(F)F)cc3)cc2c1 [PPTN]
- half-life at 1 µM [14]: 1.5 min
- half-life at 1 µM [15]: > 720 min
- Activity (Mus musculus [16]): Active

Compound: O=C(O)c1cc(-c2ccc(C3CCCNCC3)cc2)c2ccc(-c3ccc(C(F)(F)F)cc3)cc2c1 (racemic)
- Ki [1]: 4.5 µM
- Ki (Histamine H1 receptor): 2.8 µM
- IC50 (P2Y purinoceptor 14 [3]): 25.7 nM
- Ki [17]: 6.6 µM
- Activity (Mus musculus [4]): Active
- Ki [18]: 2800 nM
- Ki (P2Y purinoceptor 14 [5]): 5.57 nM
- logD at 20 h [6]: 2.1
- Ki [19]: 890 nM
- Ratio IC50 [7]: 2.68
- Activity (Mus musculus [9]): Active

Compound: O=C(Cc1ccc(C(F)(F)F)cc1)Nc1cccc(-c2nc3cc(Cl)ccc3o2)c1
- Activity [20]: inactive

Compound: O=C(O)c1cc(-c2ccc(C3=CC4(CNC4)C3)cc2)c2ccc(-c3ccc(C(F)(F)F)cc3)cc2c1
- Ki [1]: 6.7 µM
- Ki (Histamine H1 receptor): 5.6 µM
- IC50 (P2Y purinoceptor 14 [3]): 15.9 nM
- Ki [17]: 6.8 µM
- Ki [18]: 2200 nM
- Ki (P2Y purinoceptor 14 [5]): 5.63 nM
- logD at 20 h [6]: 1.9
- Ki [21]: 5 µM
- Ratio IC50 [7]: 1.64
- Ki [8]: 7.3 µM
